These entries were drawn from the full list.
Apaf1 activ = activators of human Apaf-1 apoptosome; activity change, negative = activation, % at 20 µM; O14727; Apaf-1 apoptosome caspase-3 activation, DEVD-Rh110 fluorescence; hits give low values; hit rate 0.31% among 330,000;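 active = activity change at or below -40% at 20 µM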
Target sequence (O14727 whole entry, looked up): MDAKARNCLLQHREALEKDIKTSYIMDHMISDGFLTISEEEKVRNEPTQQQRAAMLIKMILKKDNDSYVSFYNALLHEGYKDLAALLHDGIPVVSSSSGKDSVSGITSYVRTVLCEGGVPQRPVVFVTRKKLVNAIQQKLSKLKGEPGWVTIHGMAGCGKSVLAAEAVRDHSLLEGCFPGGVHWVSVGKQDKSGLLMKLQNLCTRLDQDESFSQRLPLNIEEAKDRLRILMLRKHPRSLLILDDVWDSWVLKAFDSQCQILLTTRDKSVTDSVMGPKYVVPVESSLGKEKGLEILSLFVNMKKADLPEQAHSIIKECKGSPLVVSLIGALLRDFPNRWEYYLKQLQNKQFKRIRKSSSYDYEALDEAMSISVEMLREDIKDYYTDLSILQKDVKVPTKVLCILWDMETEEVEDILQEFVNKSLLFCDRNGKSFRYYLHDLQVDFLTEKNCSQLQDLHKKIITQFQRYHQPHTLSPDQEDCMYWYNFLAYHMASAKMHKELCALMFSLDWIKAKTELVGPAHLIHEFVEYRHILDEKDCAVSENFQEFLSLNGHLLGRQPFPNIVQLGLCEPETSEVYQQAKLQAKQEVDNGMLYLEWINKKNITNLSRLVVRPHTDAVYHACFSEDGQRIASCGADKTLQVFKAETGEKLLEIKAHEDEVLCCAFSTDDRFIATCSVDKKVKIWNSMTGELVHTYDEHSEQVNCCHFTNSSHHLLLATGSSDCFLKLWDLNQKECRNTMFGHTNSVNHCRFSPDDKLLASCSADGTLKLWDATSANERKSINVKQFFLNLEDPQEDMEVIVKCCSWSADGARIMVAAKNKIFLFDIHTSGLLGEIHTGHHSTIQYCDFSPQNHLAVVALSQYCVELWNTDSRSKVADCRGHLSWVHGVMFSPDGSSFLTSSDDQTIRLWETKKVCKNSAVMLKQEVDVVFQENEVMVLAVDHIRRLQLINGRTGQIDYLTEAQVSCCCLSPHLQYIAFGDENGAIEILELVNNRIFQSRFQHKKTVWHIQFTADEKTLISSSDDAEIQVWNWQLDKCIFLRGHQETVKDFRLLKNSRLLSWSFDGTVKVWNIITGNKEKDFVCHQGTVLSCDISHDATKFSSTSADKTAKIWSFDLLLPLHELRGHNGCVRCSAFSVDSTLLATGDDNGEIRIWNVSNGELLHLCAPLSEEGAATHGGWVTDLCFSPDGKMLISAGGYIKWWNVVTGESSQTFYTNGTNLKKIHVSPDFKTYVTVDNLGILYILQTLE
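System: Reconstituted apoptosome of Apaf-1, cytochrome c, caspase-9, procaspase-3 | Reagent: dATP, cytochrome c, and (Z-DEVD)2-Rh110 caspase-3 substrate | Times: 30 min compound preincubation and 50 min reaction, both room temperature | Detection: Caspase-3-released Rh110 fluorescence, 540 nm emission, 480 nm excitation | Measure: Caspase-3 activity via Apaf-1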
Rh110 interf act = counter-screen for Apaf-1 activators: fluorescence interference | shares compounds with Apaf1 activ | Rh110 fluorescence interference, quenched caspase reaction, Ex480/Em540 | fluorescence interference (activity change), % at 20 µM, hits read low | 980 tested, under 10 active | AID 504616;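 active = mean activity change at or below -40% when tested at 20 µM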
Apaf-1 act conf2 = confirmation of human Apaf-1 activators; AID 504617; activity change, negative = activation, % at 20 µM; reconstituted apoptosome caspase-3 activity, DEVD-Rh110 fluorescence; hits give low values; shares compounds with Apaf1 activ; hit rate 5% among 980;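 active = mean activity change at or below -40%, meaning activation of 40% or more, at 20 µM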
Fluor interf act = counter-screen for Apaf-1 activators: fluorescence interference, dose response | 55 tested, under 10 active | fluorescence interference counterscreen, Apaf-1 activator assay | EC50, µM | shares compounds with Apaf1 activ; call rule not given here
The depositor's hits bear a star; / = no result given.

SMILES	Apaf1 activ	Rh110 interf act	Apaf-1 act conf2	others
C=CC[C@@H](Cc1ccc(F)cc1)C(=O)OC[C@H]1CCCN1C(=O)[C@@H](CC=C)CC(=O)N[C@H](CO)Cc1ccccc1	41	/	/
Cc1cccc(NC(=O)NC2CCCc3ccccc32)c1 (stereo unspecified)	-379*	1	0
CCOc1cc(C(=S)N2CCOCC2)ccc1OS(=O)(=O)c1ccc(OC)cc1	-55*	-9	9
CC(/C=C\c1cccnc1)=C/C(=O)O	-84*	-2	-46*	Fluor interf act=>100
COCCCn1c(=O)c2sccc2n(Cc2ccccc2C)c1=O	60	/	/
CS(=O)(=O)N(CC(=O)Nc1c(F)cccc1F)Cc1ccccc1	-59*	7	14
CC(C)C[C@@H](C(=O)NC1CCN(Cc2ccccc2)CC1)N1C(=O)N2CCc3c([nH]c4ccccc34)[C@@]2(C)C1=O	45	/	/
Nc1c(C(=O)NCc2ccco2)c2nc3ccccc3nc2n1CCc1ccccc1F	61	/	/
CC1(C)CNc2cc(N)ccc2S1	50	/	/
COc1ccc(-n2nc(C(=O)NCC(=O)NC3CCCCCC3)c3ccccc3c2=O)c(OC)c1	48	/	/
O=S(=O)(Nc1cccc(-c2nc3cccnc3s2)c1)c1ccc2c(c1)OCCO2	-104*	2	10
COc1ccc(C(CCN2CCCCC2)c2c(OC)cc(OC)c3c(-c4ccccc4)cc(=O)oc23)cc1 (stereo unspecified)	55	/	/
CC(C)N1CCN(Cc2cnc(-c3ccccc3)s2)CC1CCO (stereo unspecified)	-46*	0	9
CN1CCN(c2ccc(NC(=O)c3cc(S(N)(=O)=O)ccc3N3CCOCC3)cc2)CC1	40	/	/
CCN(CC)CCOC(=O)c1ccc(N/C=C(/C#N)c2nc(-c3cc4ccccc4oc3=O)cs2)cc1	54	/	/
CCCNS(=O)(=O)c1ccc(CCC(=O)N2CCCCC2)cc1	-511*	-2	8
COC(C[C@H]1O[C@@H]1C(=O)[C@H](C)OCc1ccccc1)OC	48	/	/
Cc1ccccc1NC(=O)CSc1nnc(NC(=O)c2ccco2)s1	-66*	-4	4
c1ccc2c(c1)CC/C2=N/Nc1nc2ccccc2[nH]1	57	/	/
CCOc1cc(N(CC)CC)ccc1/C=C(/C#N)c1nc2ccccc2[nH]1	-46*	-2	17
FC(F)(F)c1cc(CCN2CCNC[C@@H]2Cc2ccccc2)cc(C(F)(F)F)c1	57	/	/
C=CCOc1c(Cl)cc(CNc2ccc(N(C)C)cc2)cc1OC	64	/	/
CCOC(=O)C1CCCN(C2=C(NS(=O)(=O)c3ccc(Br)cc3)C(=O)c3ccccc3C2=O)C1 (stereo unspecified)	67	/	/	Fluor interf act=>100
Nc1cc(S(=O)(=O)O)cc([N+](=O)[O-])c1O	-110*	-5	4
O=C(N/N=C\c1ccc(-c2ccccc2[N+](=O)[O-])o1)C1COc2ccccc2O1 (stereo unspecified)	79	/	/
SMILES	Apaf1 activ	Rh110 interf act	Apaf-1 act conf2	others
CC1(OC(=O)c2cccs2)C(=O)C=C2C=C3CCCN3C=C2C1=O (stereo unspecified)	62	/	/
CCN(CC)CCOc1ccc(/C(=C(\Cl)c2ccccc2)c2ccccc2)cc1	66	/	/
Oc1c(Cl)cc(Cl)c2c1NCCC2	47	/	/
CCSc1nsc(NC(=O)Nc2ccc(F)cc2F)n1	-95*	6	16
COc1cccc(N2CCN(C(=O)c3ccc(=O)oc3)CC2C)c1 (stereo unspecified)	-332*	-7	9
Cc1ccc(C)c(N2CCN(S(=O)(=O)c3cn(C)cn3)CC2)c1	-78*	-4	8
COc1ccccc1C1Nc2cccc3cccc(c23)N1	51	/	/
CC(OC(=O)c1ccc(-n2cnnn2)cc1)C(=O)Nc1ccccc1F (stereo unspecified)	-229*	11	13
COc1ccc(C2(c3ccc(OC)cc3)NC(=O)N(CC(=O)Nc3ccc(N4CCOCC4)cc3)C2=O)cc1	41	/	/
C/C(=N\NC(=O)c1nnn(-c2nonc2N)c1-c1cccs1)c1ccc(C)cc1	-44*	8	7
CCOC(=O)c1sc(NC(=O)c2ccco2)c(C#N)c1C	-211*	-1	12
O=C(Cc1cc(=O)[nH][nH]1)N/N=C/C=C/c1ccccc1	48	/	/
O=C(NCCCN1CCCCCC1)c1cc2c(=O)oc3ccccc3c2s1	40	/	/
O=[N+]([O-])c1ccc(C=Nc2cccc3ccccc23)s1	68	/	/
CCOC(=O)c1ccc(-n2[nH]c(-c3ccccc3)cc2=O)cc1	43	/	/
O=c1oc2cc(O)ccc2c2oc3cc(O)ccc3c12	-41*	15	18
CCOC(=O)C1=C(COCCN)NC(C)=C(C(=O)OC)C1c1ccccc1Cl (stereo unspecified)	40	/	/
Cc1cc(Nc2cccc(Cl)c2)nc(NCc2ccccc2)n1	43	/	/
O=S(=O)(Nc1ccc(O)c2ccccc12)c1ccc(Br)cc1	57	/	/
Cn1c(=O)oc2cc(S(=O)(=O)Nc3ccccc3O)ccc21	-46*	10	14
CN(CCC#N)C(=O)COC(=O)c1cc(Cl)cc(Cl)c1N	-63*	11	17
CCCCCc1cc(=O)oc2c(C(CCN3CCCC3)c3ccc(N(C)C)cc3)c(OC)cc(OC)c12 (stereo unspecified)	45	/	/
CCCN1C(=O)/C(=C/c2cc(C)n(C)c2C)SC1=Nc1ccc(OC)cc1	41	/	/
COc1ccc(C(C[N+](=O)[O-])c2c(C)[nH]n(-c3ccccc3)c2=O)cc1 (stereo unspecified)	96	/	/
C=CCn1c(N)c(C(=O)Nc2ccccc2)c2nc3ccccc3nc21	67	/	/
SMILES	Apaf1 activ	Rh110 interf act	Apaf-1 act conf2	others
O=C(NCCCn1ccnc1)c1cc(Cl)cc(Cl)c1	-106*	-38	7
O=C(N/C(=C\c1ccccc1Cl)C(=O)N1CCOCC1)c1ccc([N+](=O)[O-])cc1	-309*	9	9
Cc1ccc(-c2nn3c(C)nnc3c3ccccc23)cc1S(=O)(=O)NCc1ccco1	44	/	/
N#CCCN(C(=O)COC(=O)C12CC3CC(CC(O)(C3)C1)C2)c1ccc(F)cc1	43	/	/
COc1ccc(NC(=O)c2cc(-c3ccncc3)nc3ccc(Br)cc23)cc1OC	45	/	/
O=C1NCC(c2ccccc2)C1C(=O)N/N=C\c1ccc(-c2cccc(Cl)c2Cl)o1 (stereo unspecified)	40	/	/
CCN(C(=O)Cn1c(=O)n2nc(CCn3nc(C)cc3C)nc2c2ccccc21)c1cccc(C)c1	-291*	9	16
O=[N+]([O-])c1cc(F)c2cccnc2c1O	64	/	/
COc1ccc([C@@H]2CC=C(C(=O)O)[C@H](c3cccc(Cl)c3)N2S(=O)(=O)c2ccc(Cl)cc2)cc1	-73*	-3	19
